High-throughput results (PubChem)
A selection: hits, their analogues and other compounds. The true share with any hit is near 2.9%.
Apaf1 inhib – inhibitors of human Apaf-1 apoptosome, primary screen, biochemical, DEVD-Rh110 fluorescence, uHTS | 330,000 tested, 0.71% active | reconstituted apoptosome caspase-3 activity | Apoptotic protease-activating factor 1 (Homo sapiens), O14727 | inhibition, % at 20 µM; active = inhibition of at least 40% at 20 µM;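 also: plate controls were DMSO wells for no effect and DEVD-CHO caspase inhibitor wells for full effect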
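Assay system – apoptosome proteins · Medium – Hepes buffer, pH 7.5 · Also added – cytochrome c with DEVD-Rh110 · Timing – 30 min compound preincubation, 50 min activation, room temperature · Detection – Rh110 fluorescence, excitation 480 nm, emission 540 nm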
EBNA-1 inh – EBNA-1 DNA-binding inhibitors, primary screen, biochemical, fluorescence polarization. inhibition, % at 14.8 µM. 300,000 tested, 0.34% active. AID 1950, 2009; in the data active = inhibition above about 28%
PfGluPho inh – PfG6PD enzyme inhibitors, primary screen, biochemical, fluorescence intensity, uHTS | glucose-6-phosphate dehydrogenase-6-phosphogluconolactonase (Plasmodium falciparum 3D7) | PfGluPho enzyme, NADPH resazurin-diaphorase fluorescence | inhibition, % at 20 µM | 350,000 tested, 0.78% active | AID 504690, 2011;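 active = inhibition reaching at least a set limit at 20 µM in the primary screen, cut at about 59% in these data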;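 also: 0% = DMSO wells with substrate and 100% = DMSO wells lacking glucose-6-phosphate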
ZTA counter – counter-screen for EBNA-1 inhibitors: inhibitors of Epstein-Barr virus ZTA; 320,000 tested, 0.15% active; AID 2234; inhibition, % at 11 µM; ZTA-DNA binding, fluorescence polarization; P03206; in the data active = inhibition above about 33%
Target sequence (P03206 whole entry, looked up): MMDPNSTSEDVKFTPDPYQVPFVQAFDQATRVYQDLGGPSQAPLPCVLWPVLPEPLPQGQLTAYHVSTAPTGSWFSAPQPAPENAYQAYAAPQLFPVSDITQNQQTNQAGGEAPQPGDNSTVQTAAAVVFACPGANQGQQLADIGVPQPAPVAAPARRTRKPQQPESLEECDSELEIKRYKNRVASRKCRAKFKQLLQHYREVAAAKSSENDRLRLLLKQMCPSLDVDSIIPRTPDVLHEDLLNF
UBC13 inh – UBC13 polyubiquitin chain formation inhibitors, primary screen, biochemical, TR-FRET, uHTS; Ubiquitin-conjugating enzyme E2 N (Homo sapiens), P61088; inhibition, % at 20 µM; 330,000 tested, 0.47% active; in the data active = inhibition above about 45%, passing the limit was not always enough
Target sequence (P61088 whole entry, looked up): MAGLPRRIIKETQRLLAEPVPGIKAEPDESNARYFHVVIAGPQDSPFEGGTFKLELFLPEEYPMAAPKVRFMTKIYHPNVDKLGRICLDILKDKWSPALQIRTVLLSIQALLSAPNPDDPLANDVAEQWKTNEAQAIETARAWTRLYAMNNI
M18AAP inhibitor – PfM18AAP inhibitors, malaria aminopeptidase, primary screen, biochemical, QFRET, recombinant enzyme; AID 1822, 2009; 290,000 tested, 1.2% active; inhibition, % at 7.35 µM; M18 aspartyl aminopeptidase (Plasmodium falciparum 3D7); H-Glu-NHMec fluorogenic cleavage;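 active = inhibition above the campaign mean inhibition over all tested compounds plus 3 SD, cut at about 28% in these data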;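 also: 0% = plate median of test compound wells and 100% = 2 mM ZnCl2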
* hit, by the source's call.

CCSC1=C(C#N)C(c2ccc(C)o2)CC(=O)N1 (stereo unspecified) was read as Apaf1 inhib 0, EBNA-1 inh 6, PfGluPho inh -13, ZTA counter -12, UBC13 inh -5 and M18AAP inhibitor 1.
Screening C/C(CC(=O)NCc1ccco1)=N\NC(=O)CC#N returned Apaf1 inhib -16, EBNA-1 inh 8, PfGluPho inh 5, ZTA counter -3, UBC13 inh 4 and M18AAP inhibitor 30*.
`NNc1nc2c(-c3ccc(F)cc3)nnn2c2ccccc12` gave Apaf1 inhib 32, EBNA-1 inh 0, PfGluPho inh 12, ZTA counter -17, UBC13 inh 8 and M18AAP inhibitor 30*.
For NC(=S)N=Nc1ccc(NN=C(N)N)cc1 the results were Apaf1 inhib 37, EBNA-1 inh -1, PfGluPho inh 99*, ZTA counter -2, UBC13 inh -20 and M18AAP inhibitor 67*.
For CC1=C(C(=O)N2CCc3ccccc32)C2(CCC(C)CC2)OC1=O (stereo unspecified) the results were Apaf1 inhib 15, EBNA-1 inh -10, PfGluPho inh -22, ZTA counter -10, UBC13 inh -3 and M18AAP inhibitor -7.
For Cc1cc(Cl)ccc1OCC(=O)n1cc(C(=O)c2cc(Cl)ccc2O)cn1 the results were Apaf1 inhib -3, EBNA-1 inh 8, ZTA counter 8, UBC13 inh -7 and M18AAP inhibitor 30*.
`CCOc1ccc(NC(=S)NCC(c2cccnc2)N2CCOCC2)cc1` (stereo unspecified) gave Apaf1 inhib -1, EBNA-1 inh 9, PfGluPho inh 29, ZTA counter 12, UBC13 inh -2 and M18AAP inhibitor -8.
Cc1cccc[n+]1CC(=O)/C=C1\N(C)c2ccccc2C1(C)C was read as Apaf1 inhib 0, EBNA-1 inh 6, PfGluPho inh -1, ZTA counter 4, UBC13 inh -16 and M18AAP inhibitor -1.
`Cc1oc(-c2cccs2)nc1CN1CCC(c2ccccc2)CC1` gave Apaf1 inhib 0, EBNA-1 inh -1, PfGluPho inh 2, ZTA counter -13, UBC13 inh 8 and M18AAP inhibitor -13.
`Cc1ccccc1C(=O)N1CCC(C(=O)Nc2nc3ccc(F)cc3s2)CC1` gave Apaf1 inhib 14, EBNA-1 inh 3, PfGluPho inh 23, ZTA counter 11 and UBC13 inh 6.
`O=C1CC(N2CCc3ccccc32)C(=O)N1c1ccc(F)cc1` (stereo unspecified) gave Apaf1 inhib 6, EBNA-1 inh 2, PfGluPho inh -4, ZTA counter 6, UBC13 inh -11 and M18AAP inhibitor 5.
Cc1cc(C)cc(NC(=O)/C(C#N)=C/c2cn(CC(=O)NCc3ccco3)c3ccccc23)c1 was read as Apaf1 inhib 2, EBNA-1 inh 40*, PfGluPho inh -21, ZTA counter 19, UBC13 inh -14 and M18AAP inhibitor -2.
For Cc1cccc(NC(=O)[C@H](NC(=O)[C@@H]2Cc3ccccc3CN2)c2ccccc2)c1 the results were Apaf1 inhib 20, EBNA-1 inh -8, PfGluPho inh -1, ZTA counter -1, UBC13 inh -3 and M18AAP inhibitor -6.
For COc1ccc(-c2n[nH]c(=S)n2-c2ccc3c(c2)OCCO3)cc1 the results were Apaf1 inhib 13, EBNA-1 inh 13, PfGluPho inh 53, ZTA counter 7, UBC13 inh -4 and M18AAP inhibitor 30*.
CN(C)CCCN1c2ccccc2CCc2ccc(Cl)cc21 was read as Apaf1 inhib 31, EBNA-1 inh 3, PfGluPho inh -13, ZTA counter -2, UBC13 inh 20 and M18AAP inhibitor 4.
Screening O=C(c1ccco1)N1CCN(C2=NS(=O)(=O)c3ccccc32)CC1 returned Apaf1 inhib 12, EBNA-1 inh -10, PfGluPho inh -14, ZTA counter 1, UBC13 inh -4 and M18AAP inhibitor 4.
For COc1cc(OC)c(-n2cc(-c3ccc(OC)c(OC)c3)[nH]c2=S)cc1Cl the results were Apaf1 inhib 29, PfGluPho inh 48, UBC13 inh 8 and M18AAP inhibitor 32*.
For CCc1ccc(S(=O)(=O)/N=C2\C=CC(=O)c3ccccc32)cc1 the results were Apaf1 inhib 55*, EBNA-1 inh -5, ZTA counter -7, UBC13 inh -39 and M18AAP inhibitor -8.
O=C(c1ccc(F)cc1)[C@@H]1[C@@H](C(=O)c2ccccc2)[C@@]2(C(=O)Nc3ccccc32)[C@H]2c3ccccc3C=CN12 was read as Apaf1 inhib 73*, EBNA-1 inh 2, ZTA counter 15, UBC13 inh -19 and M18AAP inhibitor 1.
Screening O=C1CSC(=S)N1c1ccccc1 returned PfGluPho inh 14.
For O=C(NNc1nc2c(F)cccc2s1)c1cc(=O)c2ccccc2o1 the results were Apaf1 inhib 24, EBNA-1 inh 5, PfGluPho inh 3, ZTA counter 10, UBC13 inh -33 and M18AAP inhibitor 30*.
For Cc1cc2nc3c(=O)n(CCc4ccccc4)c(=O)[nH]c3nc2cc1N the results were Apaf1 inhib 10, EBNA-1 inh -4, PfGluPho inh 40, ZTA counter -1, UBC13 inh -196 and M18AAP inhibitor 34*.
Screening Cc1ccc(C2C(C#N)=C(N)SC(N)=C2C#N)cc1 returned PfGluPho inh 48 and M18AAP inhibitor 42*.
Screening Cc1cc(C)c(S(=O)(=O)Nc2ccccn2)c(C)c1 returned Apaf1 inhib -1, EBNA-1 inh -6, PfGluPho inh -2, ZTA counter -13, UBC13 inh 9 and M18AAP inhibitor 2.
Screening Cc1nn(C)c(C)c1CS(=O)(=O)c1ccccc1 returned Apaf1 inhib 1, EBNA-1 inh -11, PfGluPho inh -6, ZTA counter -11, UBC13 inh -2 and M18AAP inhibitor -3.
COc1ccc(/C=C/C(=O)c2ccc([N+](=O)[O-])o2)cc1OC was read as Apaf1 inhib 10, EBNA-1 inh 9, PfGluPho inh 77*, ZTA counter -15 and UBC13 inh -23.
`Cc1c([N+](=O)[O-])cc(N2C(=O)C=CC2=O)cc1[N+](=O)[O-]` gave PfGluPho inh 101*.
COc1ccc(C(=O)N/N=C/c2ccc(OC)c(COc3ccccc3)c2)cc1 was read as Apaf1 inhib 15, EBNA-1 inh 1, PfGluPho inh -15, ZTA counter -8, UBC13 inh -2 and M18AAP inhibitor -5.
`CC12CCC(=O)C=C1CCC1C2CCC2(C)C1CC1C3C(=O)N(Cc4ccccc4)C(=O)C3CC(=O)C12` (stereo unspecified) gave PfGluPho inh 11.
`Cc1ccc(S(=O)(=O)N2CCC(C(=O)OCC(=O)N(C)Cc3ccccc3)CC2)cc1C` gave Apaf1 inhib 23, EBNA-1 inh -9, PfGluPho inh -16, ZTA counter 6 and UBC13 inh -6.
O=C(COc1ccccc1C(=O)O)Nc1cccc2ccccc12 was read as Apaf1 inhib -6, PfGluPho inh -15 and UBC13 inh 6.
